Bioassay records: PubChem BioAssay, several laboratories
TRPC6 inhibitor: blocks the mouse TRPC6 cation channel; Q61143; HEK293-TRPC6, membrane potential dye, ACh-evoked depolarization; active compounds read low; B-score at 10 µM; hit rate 1.1% among 310,000;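 active means B-score under library mean minus 3 SD, initial fluorescence not abnormally high, positive integrated signal ratio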;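 further: B-score derived from integrated fluorescence ratio over the kinetic read; more negative B-score means stronger inhibition of depolarization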
TRPC6 activator: activators of mouse TRPC6 channel; B-score at 10 µM; Q61143; HEK293-TRPC6 membrane potential dye fluorescence; active compounds read high; hit rate 0.13% among 310,000; AID 2550;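 active means B-score of the integrated fluorescence ratio above library mean plus 3 SD, and starting fluorescence ratio within library mean plus 5 SD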;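 further: higher score means more depolarization so channel activation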
TRPC4 PAM: TRPC4 (mouse) allosteric potentiation | B-score at 10 µM | AID 2227 | HEK293 TRPC4beta/mu-opioid, DAMGO EC20, Fluo-4 Ca2+ flux; active compounds read high | hit rate 0.42% among 310,000 | Q9QUQ5;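 active means B-score of calcium response area above 5 SD of library B-scores, with initial fluorescence ratio within 5 SD of library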
TRPC4 act: TRPC4 (mouse) channel activation. HEK293 TRPC4beta/mu-opioid, Fluo4 calcium fluorescence; active compounds read high. B-score at 10 µM. AID 2237. hit rate 0.49% among 310,000. Q9QUQ5;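 active means B-score above 5 SD of library B-scores, and initial fluorescence ratio not above library mean plus 5 SD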;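 further: positive B-score marks a calcium rise read as TRPC4 activation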
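Material: HEK293 stable line with TRPC4beta plus mu-opioid receptor; technique: Fluo4 calcium-sensitive dye fluorescence, kinetic, 1 Hz baseline; timing: Fluo4 dye loading 45 min at room temperature, 110 s recording; controls: assay buffer as low control, maximal DAMGO as high control; read-out: integrated baseline-normalised fluorescence ratio, converted to per-well B score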
TRPC4 inh: TRPC4 (mouse) channel inhibition; Q9QUQ5; HEK293 TRPC4beta/mu-opioid, DAMGO-evoked Fluo4 calcium flux; active compounds read low; B-score at 10 µM; hit rate 0.39% among 300,000; AID 2247;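 active means B-score over 3 SD under the library average, no early fluorescence shift, positive overall ratio signal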
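Material: HEK293 cells with stable TRPC4beta plus mu-opioid receptor expression / Probe or stimulus: DAMGO in two steps, submaximal then maximal / Compound: single concentration per test compound / Technique: kinetic Fluo4 fluorescence imaging of calcium influx / Read-out: per-well B score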
DSG3 Ab inh: inhibitors of pemphigus antibody binding to human desmoglein-3; AID 588358; hit rate 0.48% among 310,000; binding (percent of control), % at 10 µM; DSG3-coupled beads, scFv-anti-DSG3-GFP binding, flow cytometry; active compounds read low;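 active means binding more than 3 SD below its plate's average and above zero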;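 further: hits lower antibody fragment binding to DSG3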
Target sequence (P32926 whole entry, looked up, the tested form may be a part): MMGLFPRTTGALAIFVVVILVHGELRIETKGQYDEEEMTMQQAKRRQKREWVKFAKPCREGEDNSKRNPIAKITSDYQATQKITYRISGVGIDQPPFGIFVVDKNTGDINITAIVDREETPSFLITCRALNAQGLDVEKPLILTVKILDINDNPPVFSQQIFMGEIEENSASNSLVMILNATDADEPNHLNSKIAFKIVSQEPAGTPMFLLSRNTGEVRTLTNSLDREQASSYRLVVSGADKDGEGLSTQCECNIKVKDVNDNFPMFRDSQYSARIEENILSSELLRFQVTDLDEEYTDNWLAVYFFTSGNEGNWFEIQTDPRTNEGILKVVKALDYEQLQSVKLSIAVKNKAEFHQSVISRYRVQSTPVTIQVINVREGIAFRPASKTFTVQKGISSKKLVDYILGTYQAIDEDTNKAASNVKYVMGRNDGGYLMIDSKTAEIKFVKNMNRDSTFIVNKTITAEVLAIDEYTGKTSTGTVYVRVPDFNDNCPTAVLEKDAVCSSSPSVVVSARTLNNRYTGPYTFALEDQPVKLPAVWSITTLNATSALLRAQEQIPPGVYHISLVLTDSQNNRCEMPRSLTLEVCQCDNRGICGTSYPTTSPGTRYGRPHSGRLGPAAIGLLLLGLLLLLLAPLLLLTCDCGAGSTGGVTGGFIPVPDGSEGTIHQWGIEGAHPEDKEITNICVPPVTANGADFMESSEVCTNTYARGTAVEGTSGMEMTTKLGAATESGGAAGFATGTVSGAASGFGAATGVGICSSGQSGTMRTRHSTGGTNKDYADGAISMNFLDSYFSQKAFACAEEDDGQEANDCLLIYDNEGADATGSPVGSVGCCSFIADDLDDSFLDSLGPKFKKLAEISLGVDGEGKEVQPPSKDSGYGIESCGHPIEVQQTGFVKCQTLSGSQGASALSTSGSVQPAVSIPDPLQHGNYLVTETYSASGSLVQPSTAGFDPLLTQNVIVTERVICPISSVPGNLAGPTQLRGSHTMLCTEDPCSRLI
TRPC4 sel inh 2: second check of whether TRPC6 inhibitors also affect mouse TRPC4; shares compounds with TRPC6 inhibitor; HEK293 TRPC4/MOR, membrane potential dye fluorescence; channel activated by saturating DAMGO dose; inhibition, % at 10 µM; hit rate 42% among 920; AID 2776;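 active means compounds whose fluorescence signal differed from control wells by over 3 SD, either direction, in both duplicate plates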
TRPC4 spec: tests whether TRPC6 inhibitors also affect mouse TRPC4; AID 2777; activity change, negative = inhibition, % at 10 µM; hit rate 61% among 920; shares compounds with TRPC6 inhibitor; HEK293 TRPC4/mu-opioid, membrane potential fluorescence;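 active means rise or fall in signal beyond 3 SD of buffer-only wells in both replicate plates, either sign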;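 further: integrated kinetic ratio of fluorescence range over baseline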
HEK293 MPD ctr 2-1: second counter-screen for TRPC6 inhibitors: parental HEK293 cells; shares compounds with TRPC6 inhibitor; hit rate 31% among 920; parental HEK293 membrane potential dye fluorescence; maximal acetylcholine challenge after compound addition; AID 2779; signal change vs control, % at 10 µM;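 active means membrane potential signal moving either way by over 3 SD of the maximum-effect control, in both duplicate plates, meaning non-specific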
HEK293 MPD ctr-1: counter-screen for TRPC6 inhibitors: effect in parental HEK293 cells; shares compounds with TRPC6 inhibitor; parental HEK293 membrane potential dye fluorescence; membrane potential signal change, % at 10 µM; hit rate 60% among 920; AID 2780;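 active means membrane potential signal shifting up or down by more than 3 SD of buffer-only wells, on both duplicate plates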
HEK293 MPD ctr-2: counter-screen for TRPC6 modulators: effect in parental HEK293 cells | shares compounds with TRPC6 inhibitor | hit rate 51% among 2,400 | membrane potential signal change, % at 10 µM | membrane potential dye fluorescence;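 active means membrane potential signal moves up or down beyond 5 SD from buffer-only wells, on both duplicate plates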
HEK293 MPD ctr 2-2: parental HEK293 nonspecific activity of TRPC6 modulators, second screen. shares compounds with TRPC6 inhibitor. membrane potential dye fluorescence; after compound, maximal acetylcholine stimulation. inhibition, % at 10 µM. hit rate 14% among 2,400;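 active means membrane potential signal drops by more than 5 SD from the mean control signal, in both duplicate plates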
TRPC4 ctr mod: tests whether TRPC6 modulators also affect mouse TRPC4; HEK293 TRPC4/mu-opioid, membrane potential fluorescence; percent change from control (negative = decrease, positive = increase), % at 10 µM; shares compounds with TRPC6 inhibitor; hit rate 69% among 2,400;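 active means membrane potential signal moved up or down beyond 5 SD of buffer control wells, in both duplicate plates, actives on both sides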
TRPC4/MOR inh 2: mouse TRPC4 off-target activity of TRPC6 modulators, second screen; hit rate 55% among 2,400; HEK293 TRPC4/mu-opioid, membrane potential dye fluorescence; stimulated with maximal-effect DAMGO; shares compounds with TRPC6 inhibitor; inhibition, % at 10 µM;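 active means drop in membrane potential signal beyond 5 SD of the control wells in both duplicate plates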;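 further: TRPC4 counter screen for TRPC6 hits run under conditions tuned for TRPC6 not TRPC4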
TRPC6 inh conf: confirmation of mouse TRPC6 inhibitors. shares compounds with TRPC6 inhibitor. HEK293-TRPC6, membrane potential dye, ACh-evoked depolarization. inhibition, % at 10 µM. hit rate 43% among 3,300;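 active means fluorescence ratio falls more than 5 SD below the full-stimulation control mean, in both duplicate runs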;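 further: integrated fluorescence ratio of peak minus minimum over baseline after agonist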
TRPC6 act confirm: confirmation of mouse TRPC6 activators | shares compounds with TRPC6 inhibitor | activation, % at 10 µM | hit rate 11% among 2,800 | AID 488961 | HEK293-TRPC6 membrane potential dye fluorescence, FDSS;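 active means ratio signal rise beyond 5 SD above unstimulated control wells' mean, seen in both duplicate runs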
Each line names hits and unclear results; the compound was inactive in the other large screens (follow-up assays come after a bar, where shown). Sampled rows, rich in hits. Any-hit rate of the full collection: about 2.5%.

CCOC(=O)CNC(=O)Cn1cnc2c(nnn2-c2ccc(OC)cc2)c1=O	TRPC6 inhibitor -9.5 | TRPC4 sel inh 2 inactive | TRPC4 spec inactive | HEK293 MPD ctr 2-1 inactive | HEK293 MPD ctr-1 inactive | TRPC6 inh conf inactive | TRPC6 act confirm inactive
COc1ccc(-n2c(SCC(=O)N/N=C(\C)c3cccnc3)nc3ccccc3c2=O)cc1	none
Cc1ccc(NC(=S)NCC(C)C)cc1	TRPC6 inhibitor -7.2 | TRPC4 sel inh 2 inactive | TRPC4 spec inactive | HEK293 MPD ctr 2-1 inactive | HEK293 MPD ctr-1 inactive | TRPC6 inh conf inactive | TRPC6 act confirm inactive
N#Cc1ccc(OCC(=O)N2CCN(c3ccc(C(F)(F)F)cn3)CC2)cc1	none (no result: TRPC6 inhibitor, TRPC6 activator, TRPC4 PAM, TRPC4 act, TRPC4 inh)
C/C(=N\NC(=O)c1ccncc1)c1cccc(NC(=O)c2ccc(C(C)(C)C)cc2)c1	none
COC(=O)[C@@]12CCCCN1[C@H](c1ccc(-c3ccc(OC)cc3)c(OC)c1)[C@@H]1C(=O)N(C)C(=O)[C@@H]12	none (no result: TRPC6 inhibitor, TRPC6 activator, TRPC4 PAM, TRPC4 act, TRPC4 inh)
Nc1cc(C(=O)OCC(=O)NNC(=O)c2cccs2)ccc1Cl	none
N=c1c2c(-c3ccccc3)c(-c3ccccc3)n(Cc3ccco3)c2ncn1CCN1CCOCC1	TRPC6 inhibitor -9.9 | TRPC4 sel inh 2 40% | TRPC4 spec 3.4% | HEK293 MPD ctr 2-1 208% | HEK293 MPD ctr-1 8.2% | TRPC6 inh conf inactive | TRPC6 act confirm inactive
N=c1c2c(-c3ccccc3)c(-c3ccccc3)n(Cc3ccco3)c2ncn1CCO	TRPC6 inhibitor -6.6 | HEK293 MPD ctr-2 123% | HEK293 MPD ctr 2-2 inactive | TRPC4 ctr mod 16% | TRPC4/MOR inh 2 80% | TRPC6 inh conf 43%
CC(NC(=O)c1ccncc1)c1ccc(Cl)cc1Cl (configuration not stated)	none
CN1C(=O)C2(OCC(COc3ccc(Cl)cc3)O2)c2ccccc21 (configuration not stated)	none
COc1ccc(COCC(O)CN2CCC(CN3C(=O)c4cccc5cccc(c45)C3=O)CC2)cc1OC (configuration not stated)	TRPC6 inhibitor -5.77 | HEK293 MPD ctr-2 -147.0% | HEK293 MPD ctr 2-2 inactive | TRPC4 ctr mod -30.5% | TRPC4/MOR inh 2 87.5% | TRPC6 inh conf 69.0% | TRPC6 act confirm inactive
COc1cc(OC)cc(C(=O)NCCCNC(=O)c2ccccn2)c1	none
Cc1ccc(N2CC(O)(c3cccs3)[N+]3=C2CCCC3)cc1 (configuration not stated)	TRPC6 inhibitor -5.22 | HEK293 MPD ctr-2 104.0% | HEK293 MPD ctr 2-2 inactive | TRPC4 ctr mod 16.5% | TRPC4/MOR inh 2 37.5% | TRPC6 inh conf inactive
NCCNC[C@@H]1COC2(CCCCCCCCCCC2)O1	TRPC6 inhibitor -6.9 | TRPC4 sel inh 2 33% | TRPC4 spec 1.8% | HEK293 MPD ctr 2-1 inactive | HEK293 MPD ctr-1 7.8% | TRPC6 inh conf 62% | TRPC6 act confirm inactive
CN(C)C(C)(C)C#CC(O)(c1ccccc1)c1ccccc1	TRPC6 inhibitor -8.4 | TRPC4 sel inh 2 inactive | TRPC4 spec -0.1% | HEK293 MPD ctr 2-1 11% | HEK293 MPD ctr-1 4.5% | TRPC6 inh conf 67% | TRPC6 act confirm inactive
CCN(CC)CCCN(C(=O)c1ccc(Br)cc1)c1nc(-c2ccc(OC)cc2)cs1	TRPC6 inhibitor -6.2 | HEK293 MPD ctr-2 inactive | HEK293 MPD ctr 2-2 inactive | TRPC4 ctr mod inactive | TRPC4/MOR inh 2 72% | TRPC6 inh conf 53% | TRPC6 act confirm inactive
CN(Cc1nc2ccccc2c(=O)[nH]1)C(=O)C1CC(=O)N(c2cccc3ccccc23)C1 (configuration not stated)	none (no result: TRPC6 inhibitor, TRPC6 activator, TRPC4 PAM, TRPC4 act, TRPC4 inh)
c1ccc(C[n+]2cccc3c4ccccc4ccc32)cc1	TRPC6 inhibitor -9.7 | HEK293 MPD ctr-2 -274% | HEK293 MPD ctr 2-2 71% | TRPC4 ctr mod -46% | TRPC4/MOR inh 2 64% | TRPC6 inh conf 68% | TRPC6 act confirm inactive
OCCN(CC#CC(O)(c1ccccc1)c1cccc(F)c1)CCO (configuration not stated)	none
CC(=O)Nc1ccc(C(=S)NCCCO)cc1	none
Cc1c(NC(=O)C2(c3ccc(Cl)cc3)CCCC2)c(=O)n(-c2ccccc2)n1C	TRPC6 inhibitor -6.6 | TRPC4 sel inh 2 inactive | TRPC4 spec inactive | HEK293 MPD ctr 2-1 inactive | HEK293 MPD ctr-1 inactive | TRPC6 inh conf inactive | TRPC6 act confirm inactive
NC(=O)c1ccsc1NC(=O)CSc1nnc(NC2CC2)s1	none (no result: TRPC6 inhibitor, TRPC6 activator, TRPC4 PAM, TRPC4 act, TRPC4 inh)
Cc1ccc2c(nc3s/c(=C\c4ccc(-c5ccccc5C(=O)O)o4)c(=O)n32)c1C	TRPC6 activator 78, TRPC4 act 189, TRPC4 inh -8 | HEK293 MPD ctr-2 active | HEK293 MPD ctr 2-2 inactive | TRPC4 ctr mod 408% | TRPC4/MOR inh 2 inactive | TRPC6 inh conf inactive | TRPC6 act confirm 592%
NCCNc1cc(N2CCCC2)ccc1[N+](=O)[O-]	TRPC6 inhibitor -6.3 | HEK293 MPD ctr-2 -164% | HEK293 MPD ctr 2-2 inactive | TRPC4 ctr mod -31% | TRPC4/MOR inh 2 70% | TRPC6 inh conf 58% | TRPC6 act confirm inactive
Cc1cc(/C=C2\SC(=S)NC2=O)c(C)n1-c1cccc(O)c1	TRPC6 activator 14.3 | HEK293 MPD ctr-2 568.5% | HEK293 MPD ctr 2-2 inactive | TRPC4 ctr mod 85.0% | TRPC4/MOR inh 2 45.0% | TRPC6 inh conf inactive | TRPC6 act confirm 174.5%
C=CCn1c2ccccc2c2nnc(SCCN3CCCCC3)nc21	TRPC6 inhibitor -8.64 | TRPC4 sel inh 2 73.0% | TRPC4 spec -14.4% | HEK293 MPD ctr 2-1 inactive | HEK293 MPD ctr-1 -154.0% | TRPC6 inh conf inactive | TRPC6 act confirm inactive
